Assay outcomes: PubChem BioAssay, Sanford-Burnham Center for Chemical Genomics
CCR6 antag: CCR6 receptor antagonists, primary screen, cell-based, CHO-K1, luminescence, beta-arrestin, uHTS. CHO-K1 CCR6 PathHunter beta-arrestin, CCL20-stimulated. inhibition, % at 20 µM. hit rate 0.49% among 340,000. AID 493098, 2011;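 active = compounds whose inhibition of the agonist-driven luminescence signal at 20 µM reaches about 50%, limit read from the data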;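 also: cells stimulated with CCL20 at 14 nM final; plate controls were DMSO with CCL20 for no effect and DMSO without agonist for full effect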
EBI2 antag: EBI2 receptor antagonists, beta-arrestin recruitment, primary screen, cell-based, luminescence, 7a,25-OHC stimulation, uHTS | hit rate 0.81% among 360,000 | inhibition, % at 5 µM | 7a,25-OHC stimulated; in the data active = inhibition above about 38%;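 also: enzyme fragment complementation signal reports receptor beta-arrestin coupling in cells; 0% = agonist plus DMSO wells and 100% = wells without agonist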
APJ antag: antagonists of human apelin receptor APJ, primary screen, CHO-K1 cells, beta-arrestin complementation, luminescence; P35414; inhibition, % at 20 µM; hit rate 0.32% among 330,000;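 active = inhibition above about 40% at 20 µM, limit read from the data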;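 also: cells challenged with 10 nM apelin-13 agonist together with compound; plate controls were apelin-13 plus DMSO wells for no effect and DMSO wells lacking apelin-13 for full effect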
Target sequence (P35414 whole entry, looked up): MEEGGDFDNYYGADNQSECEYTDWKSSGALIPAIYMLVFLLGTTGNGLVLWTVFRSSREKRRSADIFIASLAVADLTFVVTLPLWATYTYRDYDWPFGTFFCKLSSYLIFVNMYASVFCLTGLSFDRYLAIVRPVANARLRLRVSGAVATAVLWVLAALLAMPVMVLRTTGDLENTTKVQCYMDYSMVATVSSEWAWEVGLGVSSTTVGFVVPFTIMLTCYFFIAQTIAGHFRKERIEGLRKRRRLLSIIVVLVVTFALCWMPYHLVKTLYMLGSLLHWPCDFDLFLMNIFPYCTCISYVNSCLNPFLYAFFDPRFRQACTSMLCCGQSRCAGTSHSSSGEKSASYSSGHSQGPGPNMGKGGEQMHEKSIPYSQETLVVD
APJ ag: agonists of human apelin receptor APJ, primary screen, CHO-K1 cells, PathHunter beta-arrestin, luminescence. hit rate 0.11% among 330,000. activation, % at 20 µM. AID 2520, 2010. 0% DMSO wells, 100% apelin;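 active = activation more than six SD over the plate average, tested at 20 µM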;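 also: 0% = DMSO alone and 100% = apelin-13 at 10 nM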
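Assay system: CHO-K1 cells stably expressing ProLink-tagged human APJ and arrestin–beta-gal acceptor. Compound dosing: 20 µM single point, 1% DMSO. Times: 16-18 h seeding, 90 min dark compound exposure, 60 min detection. Detection: beta-gal luminescence. Evaluation: APJ–arrestin association signal. Controls: negative DMSO alone, positive Apelin-13 at 10 nM.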
CXCR6 block: CXCR6 receptor inhibitors, primary screen, cell-based, beta-arrestin, luminescence, CHO-K1 PathHunter, 1536-well. C-X-C chemokine receptor type 6 (Homo sapiens), O00574. inhibition, % at 20 µM. hit rate 0.36% among 360,000. AID 602244, 2012; in the data active = inhibition above about 34%, passing the limit was not always enough;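 also: antagonist mode with CXCL16 agonist at 10 nM final; 0% = 10 nM CXCL16 with DMSO and 100% = unstimulated wells without agonist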
Target sequence (O00574 whole entry, looked up): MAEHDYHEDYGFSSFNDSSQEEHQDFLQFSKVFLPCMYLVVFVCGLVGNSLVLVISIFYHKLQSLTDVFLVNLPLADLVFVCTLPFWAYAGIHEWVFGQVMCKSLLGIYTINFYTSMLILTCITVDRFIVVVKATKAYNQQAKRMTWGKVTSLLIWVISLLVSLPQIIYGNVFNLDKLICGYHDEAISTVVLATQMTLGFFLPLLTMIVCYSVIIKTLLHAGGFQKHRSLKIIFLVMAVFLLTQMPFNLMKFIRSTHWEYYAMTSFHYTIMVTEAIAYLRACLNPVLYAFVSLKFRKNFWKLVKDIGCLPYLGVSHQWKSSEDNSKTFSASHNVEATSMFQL
EBI2 antag conf: EBI2 antagonist hit retest, beta-arrestin, confirmation, cell-based, single concentration, luminescence, 7a,25-OHC stimulation. shares compounds with EBI2 antag. 7a,25-OHC antagonism. inhibition, % at 5 µM. hit rate 29% among 2,400. AID 651997, 2013;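 active = inhibition of at least 50%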
EBI2 ag: EBI2 agonist activity of antagonist hits, confirmation, counter-screen for EBI2 antagonist project, cell-based, single concentration, agonist mode, luminescence. shares compounds with EBI2 antag. EBI2-expressing cells, 60 min; 0% vehicle, 100% 7α,25-dihydroxycholesterol control. AID 652000, 2013. 2,400 tested, under 10 active. activation, % at 5 µM;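 active = activation of at least 50%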
bGal cs: E. coli beta-galactosidase enzyme inhibition, confirmation, counter-screen for EBI2 antagonist project, biochemical, luminescence, single concentration; inhibition, % at 5 µM; shares compounds with EBI2 antag; hit rate 1% among 2,400; purified beta-galactosidase, luminescent Galacton Star, 15 min;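 active = replicate-average signal at least 3 plate SD below neutral wells, shown as high inhibition, flagging enzyme-inhibiting false positives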;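 also: 0% = DMSO wells with enzyme and 100% = wells lacking enzyme; higher means stronger loss of beta-gal luminescence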
* = called active by the depositor; · = not tested or not shown; ! = not confirmed by another sample. An excerpt weighted towards active compounds, which were near 1.5% of everything screened.

SMILES | CCR6 antag | EBI2 antag | APJ antag | APJ ag | CXCR6 block | EBI2 antag conf | EBI2 ag | bGal cs
Cc1cc(Br)cn2c(Cc3cccc(F)c3)c(-c3ccc(Cl)cc3)nc12 | · | 9.5 | · | · | -2.7 | · | · | ·
NS(=O)(=O)c1cccc(NC(=O)COC(=O)C2(c3cccc(F)c3)CCCC2)c1 | 13.8 | -10.4 | -21.5 | 1.8 | -11.2 | · | · | ·
Cc1ccc(N2CC(C(=O)Nc3ccc(S(=O)(=O)NCC4CCCO4)cc3)CC2=O)cc1 (stereo not drawn) | 22.6 | 50.6* | 6.8 | 2.1 | -3.6 | 29.6 | -0.3 | 1.0
COc1ccc(N2CCN(C(=O)c3oc4ccccc4c3C)CC2)cc1 | 1.1 | 20.7 | 2.1 | -1.0 | -0.4 | · | · | ·
O=[N+]([O-])c1ccc(Sc2ncccn2)c([N+](=O)[O-])c1 | -15.0 | -66.8 | -43.6 | 7.8 | -18.5 | · | · | ·
Cc1ccc(N2CCN(c3ccc(C)cc3)C2c2ccncc2)cc1 | 0.2 | 51.4* | 1.0 | 2.4 | 3.3 | 20.9 | -0.8 | -8.5
Cc1ccc(NS(=O)(=O)c2ccc(NC(=O)CN(c3cc([N+](=O)[O-])ccc3C)S(C)(=O)=O)cc2)c(C)c1 | 17.6 | 75.2* | -11.4 | 1.8 | 5.4 | 22.4 | -1.7 | -2.2
O=C1CN(C(=O)CN2CCN(S(=O)(=O)c3ccccc3)CC2)c2ccccc2N1 | · | -10.5 | · | · | -1.1 | · | · | ·
Cc1ccc(-c2csc(N/N=C/c3ccco3)n2)cc1 | -13.4 | -10.1 | -0.2 | 5.3 | -7.7 | · | · | ·
CC(C)N1C(=O)C(Cc2nc3ccccc3c(=O)n2-c2ccccc2)c2ccccc21 (stereo not drawn) | 21.0 | 11.8 | 19.0 | -3.1 | 3.8 | · | · | ·
CCN1CCN(CCCNC(=O)c2ccc(CS(=O)c3ccc(Br)cc3)o2)CC1 (stereo not drawn) | -3.9 | -4.8 | 13.8 | -8.4 | -6.5 | · | · | ·
COc1ccc([C@H]2CC(=O)C=C(c3cc(Cl)cc(Cl)c3)C2)cc1 | 12.8 | 46.2* | 5.6 | -3.0 | 0.4 | 19.3 | -1.8 | -16.8
COc1cccc([C@@H]2Oc3ccc(OC)cc3C(=O)[C@H]2O)c1 | 34.3 | 6.1 | -14.5 | -15.0 | 2.6 | · | · | ·
Cc1cc2nc(-c3cccc(Cl)c3)c(Cc3ccsc3)n2c(C)c1Br | · | -3.5 | · | · | 0.6 | · | · | ·
Cc1cc(NCCCN2CCOCC2)n2ncc(-c3ccc(Cl)cc3)c2n1 | 17.2 | 18.0 | 15.1 | -0.2 | -6.8 | · | · | ·
Cc1cc2nc(-c3ccccc3)c(CC(C)(C)C)n2c(C)c1Br | · | -9.3 | · | · | -9.6 | · | · | ·
C[C@H](c1ccccc1)N1C[C@@H](COCc2ccccc2)Oc2cc(N3CCC[C@H]3CO)ccc2S1(=O)=O | · | 11.7 | · | · | -3.5 | · | · | ·
CCCSc1ccc(-c2nn(-c3ccccc3)cc2/C=C(/C#N)C(=O)N2CCOCC2)cc1 | 19.7 | 50.2* | -16.4 | -0.4 | 8.8 | 31.9 | 1.1 | -0.4
Cc1ccc(-c2nnc3n2CCCCC3)cc1 | -12.0 | -2.9 | 2.4 | -1.7 | -1.8 | · | · | ·
COc1ccc(/C=C2\SC(=NCc3ccccc3)NC2=O)cc1 | 10.2 | 46.6* | 5.2 | -1.4 | -7.9 | 39.1 | 2.1 | 4.1
CC1=NOC(=O)/C1=C\c1ccc(-c2ccc(Cl)c(C(=O)O)c2)o1 | 0.4 | -14.3 | -5.4 | 0.4 | -1.6 | · | · | ·
CCCN1CCN(C(=O)c2ccc3[nH]c(C)c(C)c3c2)CC1 | · | 73.2* | · | · | 0.5 | 46.2 | -0.7 | -10.9
COc1ccc([C@H]2CC(=O)C=C(c3cccc(OC)c3)C2)cc1 | 11.2 | 33.6 | 17.4 | -3.5 | 0.8 | · | · | ·
COc1cccc(/C=C/C(=O)N2CCN(S(=O)(=O)c3ccccc3)CC2)c1OC | 7.8 | 44.5* | 5.6 | -4.3 | 0.6 | 19.8 | -0.2 | 2.8
O=C(COC(=O)c1ccc(Cl)c([N+](=O)[O-])c1)NC1CCCC1 | 1.0 | -6.3 | 18.6 | -3.7 | -5.9 | · | · | ·
SMILES | CCR6 antag | EBI2 antag | APJ antag | APJ ag | CXCR6 block | EBI2 antag conf | EBI2 ag | bGal cs
COc1ccc(NC(=O)CN(C)C(=O)C(C)N2C(=O)c3ccccc3C2=O)cc1 (stereo not drawn) | 2.3 | -15.5 | 17.2 | -2.9 | -1.7 | · | · | ·
O=C(CN1C(=O)C2CC=CCC2C1=O)Nc1cc(C(F)(F)F)ccc1N1CCCC1 (stereo not drawn) | 13.4 | 46.3* | 26.7 | -2.5 | 4.0 | 20.0 | -0.3 | 5.3
Cc1ccc(C(O)C(=O)c2ccco2)cc1 (stereo not drawn) | 5.4 | -7.8 | -53.4 | 6.8 | 2.9 | · | · | ·
O=S(=O)(c1ccccc1)N1CCN(CC(O)COc2ccc3c(c2)CCC3)CC1 (stereo not drawn) | -2.4 | 83.0* | 10.3 | 0.6 | -0.9 | 69.2* | 1.9 | -4.3
CCCCNc1c(-c2ccc(-c3ccc(C(C)=O)cc3)c(OC)c2)nc2cc(C)ccn12 | 17.8 | 66.7* | -3.6 | 1.8 | 14.3 | 51.9* | 0.5 | 6.3
COc1ccc(CCNC(=O)c2ccc3ccccc3n2)cc1 | 16.2 | 1.4 | 2.0 | 0.5 | 3.2 | · | · | ·
O=C(c1ccccc1)N1CCN(C(=O)c2cc3ccccc3o2)CC1 | 4.0 | 70.2* | -0.5 | -5.4 | 0.1 | 55.3* | 1.5 | 8.7
O=C(/C=C/c1ccc(Cl)cc1)NCc1cccs1 | 16.5 | 53.0* | -34.7 | -0.5 | 5.4 | 53.0* | -1.3 | -9.5
O=C(C(=O)N1CCN(C(=O)c2ccco2)CC1)c1cc2ccccc2o1 | · | -7.7 | · | · | · | · | · | ·
CCOC(=O)C1CCN(C(=O)c2cc3cc(F)ccc3[nH]2)CC1 | 8.3 | 62.1* | -26.7 | -2.9 | 3.5 | 41.3 | 2.8 | -0.3
CCOC(=O)C1=CCN(S(=O)(=O)c2ccccc2F)C1c1cccc(Cl)c1 (stereo not drawn) | · | -26.0 | · | · | 4.5 | · | · | ·
COc1ccc(NC(=S)Nc2ccccc2)cc1 | 6.6 | 38.6*! | 12.5 | -1.7 | 3.3 | 9.4 | 2.8 | 7.1
COc1ccccc1N1CCN(C(=S)NC(=O)/C=C/c2ccc(F)cc2)CC1 | 14.2 | 53.7* | 4.4 | -4.7 | 5.3 | 35.2 | -0.5 | 8.7
CCOC(=O)C1(Cc2ccc(OC)cc2)CCN(C(=O)c2cc3ccccc3[nH]2)CC1 | 13.6 | 67.4* | -5.6 | -2.8 | 2.8 | 35.4 | -1.2 | -2.7
COc1ccc(Cn2c(=O)c3cccnc3n(Cc3ccc([N+](=O)[O-])cc3)c2=O)cc1 | 23.9 | 47.2* | -10.1 | -1.7 | 12.9 | 9.6 | 1.4 | -1.0
CN(CCOc1ccc(Cl)cc1)C(=O)C1CCN(C(=O)c2ccc(F)cc2)CC1 | 15.7 | 31.5 | 11.0 | -8.8 | 5.6 | · | · | ·
